The values that follow come from PubChem BioAssay.

Test [1] in a line: OD615 S. cerevisiae growth inhibition, permissive medium, pilot counter-assay, permissive growth control for S. cerevisiae lifespan shortening project (AID 705). The note with it: OD615, 24 h, at 10 µM, hits give high values. The method, boiled down: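 Material: engineered DeaD yeast; Compound: one dose 10 µM, DMSO 0.25% final; Detection: absorbance (optical density) at 615 nm; Buffer or medium: permissive raffinose/galactose medium; Timing: 24 h exposure, 30 °C.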

The nature of test [2]: Restrictive medium S. cerevisiae growth inhibition, OD615, pilot screen of yeast lifespan reduction project, restrictive growth control (AID 706;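 active = growth inhibition above a set limit, 3 SD over mean compound inhibition, in both replicates, cut at about 43% in these data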;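 note: modified DeaD lifespan yeast strain shifted to restrictive glucose medium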). The note with it: OD615, 48 h, at 10 µM, hits give high values. The gist of the method:
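Buffer or medium: restrictive glucose medium (CSMM-D); test system: modified S. cerevisiae; doses: single dose of 10 µM compound final, 0.25% DMSO; schedule: 48 h compound exposure at 30 °C; detection: absorbance (optical density) measured at 615 nm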

The nature of test [3]: viability gain of MRP-1-high H69AR cells under doxorubicin, pilot screen, MRP-1 activator project, CellTiter-Glo, duplicate (AID 807;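 active = viability increase at or above a cutoff of the median across tested compounds plus 3 SD, cut at about 8.5% in these data, passing the limit was not always enough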;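 note: compound pretreatment 18-22 h then 72 h combined with doxorubicin; 0% = doxorubicin alone and 100% = vehicle without doxorubicin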). Particulars: H69AR viability with doxorubicin, CellTiter-Glo luminescence; at 10 µM; hits give high values.
Test [4] is described as follows: growth suppression of PTEN-deleted HCT116, pilot screen, cell-based, HCT116 clonal line, CellTiter-Glo (AID 824;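 active = viability at or below 27.92% in each of two runs, the all-compound median minus 4 SD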;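 note: 0% = 20 µM Hyamine control and 100% = vehicle cell control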). Particulars: 60 h, at 10 µM, hits give low values. On the technique in general: In ATP-based viability assays light output follows the ATP content of the culture.
The nature of test [5]: inhibitors of the yeast RAM network, pilot screen, dse1pr::URA3 reporter, 5-FOA selection (AID 869;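 active = inhibition over a set limit, the all-compound mean plus 3 SD, in both replicate runs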;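 note: 0% = DMSO wells with no growth and 100% = 10 µM 1-NA-PP1 with full growth; RAM network block rescues cells from 5-FOA so hits raise OD615 growth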). The note with it: S. cerevisiae dse1pr::URA3 5-FOA growth, OD615, 2 d; at 10 µM; hits give high values; strain carries analog-sensitive mutant Cbk1 kinase.
A short description of test [6]: RAM signaling pathway blockade in yeast – S. cerevisiae, Pdr1DBD-CYC8 efflux-inhibited sensitized strain, primary screen (AID 1298;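 active = RAM network inhibition above 8.4% in each of two replicates, 3 SD over the compound average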;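 note: 0% = DMSO untreated cells without growth and 100% = 10 µM 1-NA-PP1 full growth; higher means more yeast growth rescued from 5-FOA killing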). The note with it: S. cerevisiae cbk1-as DSE1-URA3 strain, 5-FOA growth OD615, 2 d; at 50 µM; hits give high values.

A number with no mark means an inactive call. Records with an inconclusive call do not appear. Calls of active or inactive are those of the source.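 Rule for the calls, unless noted: active = growth inhibition above 25% in both replicates, a cutoff set 3 SD above the mean; inconclusive = above 25% in only one replicate; inactive = the rest.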

For orientation: viability means a read-out of living cells in per cent, often relative to untreated cells. A word on the inhibition: it is the change of the read-out against control, counted positive when it falls. Take `CCn1cc(C(=O)NCCCN2CC(C)CC(C)C2)c2cc(OC)c(OC)cc2c1=O` (stereo not given): the figures for the growth inhibition in test [1] and in test [2] were -15.8% and -7.97%, respectively. Besides, the viability increase in test [3] is -2.98%. For the same molecule, in test [4], the viability was 97.5%. In test [5], the inhibition was 1.03%. Also, the RAM network inhibition in test [6] was 3.13%.
Turning to `CCOC(=O)C1CCN(C(=O)c2oc3ccc(S(=O)(=O)N4CC(C)CC(C)C4)cc3c2C)CC1` (stereo not given), the values for the growth inhibition in test [1] and in test [2] were 1.57% and -4.64%, respectively. In test [3], the viability increase was -6.15%. Also, in test [4], the viability is 52.7%. Moreover, the inhibition in test [5] was -1.02%. Besides, in test [6], the RAM network inhibition is 5.32%.
With `COc1ccc(S(=O)(=O)C(C#N)c2nc3ccccc3nc2N2CCC(C)CC2)cc1` (stereo not given), the growth inhibition in test [1] was -12.1%; in test [2] it was -14.1%. Also, the viability increase in test [3] is -4.72%. Also, the viability in test [4] was 87.9%. In addition, the inhibition in test [5] was 3.85%. Further, the RAM network inhibition in test [6] is 8.8%.
Consider `COc1ccc(C(=O)NC(C)c2nc3ccccc3[nH]2)cc1OC` (stereo not given), for which the figures for the growth inhibition in test [1] and in test [2] were -9.91% and -3.65%, respectively. Besides, the viability increase in test [3] is -1.84%. Moreover, in test [4], the viability was 97.9%. In test [5], the inhibition is 2.15%. The RAM network inhibition in test [6] was 4.78%.
For `O=C(C1CCCN(S(=O)(=O)c2ccc(F)cc2)C1)N(Cc1cccs1)C1CC1` (stereo not given), the growth inhibition in test [1] was -11.5%; in test [2] it was -6.14%. Besides, the viability increase in test [3] was -1.34%. Moreover, the viability in test [4] is 71.7%. Besides, the inhibition in test [5] is 2.02%. Also, the RAM network inhibition in test [6] was 2.87%.
Regarding `Cc1ccc(-c2nc(-c3ccccn3)no2)cc1`, the growth inhibition in test [1] is 1.26%; in test [2], 10.2%. The viability increase in test [3] was -5.02%. The viability in test [4] was 24.4% (active). Besides, the inhibition in test [5] is -0.485%. For the same molecule, the RAM network inhibition in test [6] is 1.82%.
On to `CC1(C)CC(=O)C(C=NC2CC(C)(C)NC(C)(C)C2)=C(O)C1`, for which the growth inhibition was -1.6% in test [1] and -7.89% in test [2]. For the same molecule, in test [3], the viability increase was 0.22%. Also, the viability in test [4] is 95.5%. Besides, in test [5], the inhibition is 1.82%. The RAM network inhibition in test [6] was 4.6%.
Regarding `COc1ccccc1N1CCN(CC(O)COc2ccc3c(C)cc(=O)oc3c2)CC1` (stereo not given), the values for the growth inhibition in test [1] and in test [2] were -3.12% and -9.43%, respectively. The viability increase in test [3] was -2.57%. Besides, the viability in test [4] was 92.3%. The inhibition in test [5] is 1.95%. In addition, the RAM network inhibition in test [6] is 2.88%.
For the molecule `CCCCS(=O)CC(CS(=O)CCCC)OC(=O)c1ccc(C)cc1` (stereo not given), the growth inhibition in test [1] is -10.6%; in test [2], -7.7%. Moreover, the viability increase in test [3] was -1.14%. In addition, the viability in test [4] was 96.3%. In test [5], the inhibition was 1.73%. The RAM network inhibition in test [6] was 0.87%.
As to `CC1(C)CC(=O)C=C(Nc2cc(-c3ccccc3)[nH]n2)C1`, the growth inhibition in test [1] was -9.89%; in test [2], 3.12%. In test [3], the viability increase was -6.97%. Also, the viability in test [4] was 93.4%. For the same molecule, the inhibition in test [5] was -0.355%. Besides, in test [6], the RAM network inhibition is 2.78%.
As for `CCCn1c(C(C)NC(=O)c2ccccc2)nc2ccccc21` (stereo not given), the values for the growth inhibition in test [1] and in test [2] were -8.46% and -6.87%, respectively. The viability increase in test [3] was -2.18%. Besides, the viability in test [4] is 97.6%. Also, the inhibition in test [5] was 2.92%. The RAM network inhibition in test [6] is 5.38%.
As for `Oc1ccc(C=NCC2COc3ccccc3O2)cc1` (stereo not given), the growth inhibition in test [1] was -7.84%; in test [2] it was 2.85%. Besides, in test [3], the viability increase is -5.39%. Besides, in test [4], the viability is 85.3%. The inhibition in test [5] is 1.54%. Besides, the RAM network inhibition in test [6] is -2.56%.
Turning to `CCN(CC)c1ccc(CNC23CN4CN(CN(C4)C2)C3)cc1`, the growth inhibition in test [1] was -8.69%; in test [2], 2.79%. Also, in test [3], the viability increase is -2.2%. For the same molecule, the viability in test [4] was 94.1%. In addition, the inhibition in test [5] is 1.72%. The RAM network inhibition in test [6] is 2.4%.
As for `O=C(O)CCC(=O)CCC(=O)c1ccc(Cl)cc1`, the growth inhibition is 8.94% in test [1] and -2.93% in test [2]. Also, the viability increase in test [3] is -1.69%. Further, the viability in test [4] is 94.3%. In test [5], the inhibition is -0.55%. In test [6], the RAM network inhibition is 5.32%.
With `CCCCn1c(=NC(=O)c2ccco2)c(C(=O)OCC)cc2c(=O)n3ccccc3nc21`, the growth inhibition in test [1] is 1.16%; in test [2] it was 6.8%. Besides, in test [3], the viability increase was -6.94%. Besides, the viability in test [4] is 20.3% (active). Besides, in test [5], the inhibition is 0.795%. Also, in test [6], the RAM network inhibition is 1.9%.
As to `O=C(c1ccco1)c1n[nH]nc1-c1ccccc1`, the growth inhibition is -19.6% in test [1] and -5.81% in test [2]. In test [3], the viability increase is -3.17%. Moreover, the viability in test [4] is 102%. Further, in test [5], the inhibition is 1.16%. Moreover, in test [6], the RAM network inhibition is 1.94%.
As to `Cc1cccc(-n2ncc3c(NCc4ccccc4)ncnc32)c1`, the growth inhibition was 5.07% in test [1] and 12.1% in test [2]. The viability increase in test [3] is -5.25%. Also, in test [4], the viability is 31.8%. Further, in test [5], the inhibition is 1.38%. The RAM network inhibition in test [6] was 11.8%.
`C=C(C)Cn1c(CCCNC(=O)CC)nc2ccccc21`: the figures for the growth inhibition in test [1] and in test [2] were -5.08% and 14.8%, respectively. Further, the viability increase in test [3] was -1.27%. In addition, the viability in test [4] is 96%. For the same molecule, the inhibition in test [5] is 1.54%. In addition, in test [6], the RAM network inhibition is -0.92%.
On to `COc1ccc(CCNC(=O)c2oc3ccc(S(=O)(=O)N4CCOCC4)cc3c2C)cc1OC`, for which the results for the growth inhibition in test [1] and in test [2] were -0.835% and -1.39%, respectively. The viability increase in test [3] is -4.32%. The viability in test [4] was 78.8%. In test [5], the inhibition is 1.17%. Besides, in test [6], the RAM network inhibition is 3.69%.
Consider `Cc1noc(C)c1C(=O)NCCCc1ccccc1`, for which the growth inhibition is -4.23% in test [1] and -7.88% in test [2]. Further, in test [3], the viability increase is -1.07%. The viability in test [4] was 103%. Besides, the inhibition in test [5] was 0.62%. Further, the RAM network inhibition in test [6] was 0.21%.
